Results taken from ChEMBL document CHEMBL1132918, “Synthesis and evaluation of tryprostatin B and demethoxyfumitremorgin C analogues” (J Med Chem, 2000).

Key:
3Y1 cell line = test: Cytotoxicity in 3Y1 cells.; assay type: functional, Rattus norvegicus; parameters: unit not given here
In short: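 Rat normal fibroblast 3Y1 cells grown in Dulbecco's modified MEM with 10% fetal calf serum, 5% CO2, humidified. Exponentially growing cells exposed to compounds for 24 h. Relative cell number = cell number at 24 h per initial cell number at 0 h × 100; DNA content distribution read by laser scanning cytometry.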

CNS cell = test: Inhibitory activity against CNS cell line; assay type: functional, cell-based; settings: for IC50: Homo sapiens, CNS cell; for Log IC50: cns cell
Melanoma cell = test: Inhibitory activity against melanoma cell line; assay type: functional, cell-based; settings: for IC50: Homo sapiens, Melanoma cell; for Log IC50: melanoma cell
Colon cell = test: Inhibitory activity against Colon cell line; assay type: functional, cell-based; settings: for IC50: Homo sapiens, Colon cell; for Log IC50: colon cell
[1] = tested on: NCI-60 human tumor cell line panel (Homo sapiens); test: Cytostatic effect in NCI-60 human tumor cell lines.; parameters: unit not given here
Breast carcinoma cell = test: Inhibitory activity against breast cell line; assay type: functional, cell-based; settings: for IC50: Homo sapiens, Breast carcinoma cell; for Log IC50: breast carcinoma cell
Ovarian carcinoma cell = test: Inhibitory activity against ovarian cell line; assay type: functional, cell-based; settings: for IC50: Homo sapiens, Ovarian carcinoma cell
[2] = tested on: NCI-60 human tumor cell line panel (Homo sapiens); test: Mean concentration causing inhibition of cell growth in the NCI-60 human tumor cell line panel.
[3] = tested on: non-small-cell lung cancer cell lines (Homo sapiens); test: Inhibitory activity against non-small-cell lung cancer cell lines; settings: for IC50: Homo sapiens
Renal cell = test: Inhibitory activity against renal cell line; assay type: functional, cell-based; settings: for IC50: Homo sapiens, Renal cell; for Log IC50: renal cell
Prostate cell = test: Inhibitory activity against prostate cell line; assay type: functional, cell-based; settings: for IC50: Homo sapiens, Prostate cell
[4] = tested on: Panel leukemia (Carcinoma cell lines); test: Inhibitory activity against leukemia cell line; assay type: functional, cell-based; settings: for IC50: Homo sapiens, Panel leukemia (Carcinoma cell lines); for Log IC50: panel leukemia (carcinoma cell lines)
[5] = tested on: NCI-60 human tumor cell line panel (Homo sapiens); test: Mean averaged concentration for total growth inhibition, which signifies cytostatic effect

Compound	LC50 (3Y1 cell line)	IC50 (CNS cell)	IC50 (Melanoma cell)	IC50 (Colon cell)	TGI [1]	IC50 (Breast carcinoma cell)	IC50 (Ovarian carcinoma cell)	GI50 ([2]; Homo sapiens, NCI-60 panel)	IC50 [3]	IC50 (Renal cell)	IC50 (Prostate cell)	IC50 [4]	also measured
COc1cc([C@@H]2c3[nH]c4ccccc4c3C[C@H]3C(=O)N4CCC[C@H]4C(=O)N23)cc(OC)c1O	>-4	> 100 µM	> 100 µM	> 100 µM	>-4	> 100 µM	> 100 µM	> 100 µM	> 100 µM	> 100 µM	> 100 µM	> 100 µM	
O=C1[C@@H]2CCCN2C(=O)[C@H](Cc2c[nH]c3ccccc23)N1C/C=C/c1ccccc1	-4.01	37.2 µM	43.7 µM	35.5 µM	-4.07	27.5 µM	44.7 µM	31.6 µM	32.4 µM	35.5 µM	39.8 µM	22.9 µM	
COc1cc(CN2C(=O)[C@@H]3CCCN3C(=O)[C@@H]2Cc2c[nH]c3ccccc23)cc(OC)c1O	>-4	> 100 µM	95.5 µM	87.1 µM		95.5 µM	> 100 µM	91.2 µM	87.1 µM	> 100 µM	> 100 µM	64.6 µM	TGI [5]: >-4
CC(C)C[C@H]1c2[nH]c3ccccc3c2C[C@H]2C(=O)N3CCC[C@H]3C(=O)N21	>-4	83.2 µM	87.1 µM	67.6 µM		63.1 µM	79.4 µM	70.8 µM	77.6 µM	74.1 µM	83.2 µM	36.3 µM	
O=C1[C@@H]2Cc3c([nH]c4ccccc34)[C@H](c3ccccc3)N2C(=O)[C@@H]2CCCN12	>-4	> 100 µM	51.3 µM	41.7 µM	>-4	36.3 µM	57.5 µM	47.9 µM	63.1 µM	42.7 µM	85.1 µM	13.8 µM	
COc1cc([C@@H]2c3[nH]c4ccccc4c3C[C@H]3C(=O)N4CCC[C@H]4C(=O)N23)cc(OC)c1OC	>-4	74.1 µM	87.1 µM	74.1 µM	-4.01	46.8 µM	77.6 µM	66.1 µM	69.2 µM	77.6 µM	72.4 µM	32.4 µM	
COc1cc([C@H]2c3[nH]c4ccccc4c3C[C@H]3C(=O)N4CCC[C@H]4C(=O)N23)cc(OC)c1O	>-4	33.1 µM	55 µM	89.1 µM	>-4.03	46.8 µM	39.8 µM	53.7 µM	40.7 µM	44.7 µM	66.1 µM	100 µM	
O=C1[C@@H]2Cc3c([nH]c4ccccc34)[C@@H](c3ccccc3)N2C(=O)[C@@H]2CCCN12	>-4	61.7 µM	50.1 µM	45.7 µM	>-4	49 µM	56.2 µM	51.3 µM	52.5 µM	50.1 µM	63.1 µM	40.7 µM	
CC(C)C[C@@H]1c2[nH]c3ccccc3c2C[C@H]2C(=O)N3CCC[C@H]3C(=O)N12	>-4	85.1 µM	> 100 µM	> 100 µM	>-4	87.1 µM	> 100 µM	93.3 µM	93.3 µM	97.7 µM	> 100 µM	77.6 µM	
O=C1[C@H](Cc2c[nH]c3ccccc23)N(Cc2ccccc2)C(=O)[C@@H]2CCCN12	>-4	> 100 µM	> 100 µM	> 100 µM	>-4	> 100 µM	> 100 µM	97.7 µM	> 100 µM	> 100 µM	> 100 µM	85.1 µM	
COc1cc([C@H]2c3[nH]c4ccccc4c3C[C@H]3C(=O)N4CCC[C@H]4C(=O)N23)cc(OC)c1OC	>-4	95.5 µM	93.3 µM	93.3 µM	>-4	97.7 µM	72.4 µM	87.1 µM	70.8 µM	95.5 µM	91.2 µM	64.6 µM	
COc1cc(CN2C(=O)[C@@H]3CCCN3C(=O)[C@@H]2Cc2c[nH]c3ccccc23)cc(OC)c1OC	-4.01	27.5 µM	28.8 µM	30.2 µM	-4.04	33.9 µM	40.7 µM	30.9 µM	42.7 µM	30.2 µM	57.5 µM	13.2 µM	
COc1cc([C@@H]2c3[nH]c4ccccc4c3C[C@H]3C(=O)NCC(=O)N23)cc(OC)c1O (relative stereo)	>-4	38 µM	45.7 µM	46.8 µM	-4.01	49 µM	66.1 µM	50.1 µM	56.2 µM	55 µM	70.8 µM	38 µM	
COc1cc([C@H]2c3[nH]c4ccccc4c3C[C@H]3C(=O)NCC(=O)N23)cc(OC)c1OC (relative stereo)	>-4	> 100 µM	> 100 µM	> 100 µM	>-4	93.3 µM	> 100 µM	95.5 µM	> 100 µM	95.5 µM	> 100 µM	72.4 µM	
COc1cc([C@H]2c3[nH]c4ccccc4c3C[C@H]3C(=O)NCC(=O)N23)cc(OC)c1O (relative stereo)	>-4	> 100 µM	> 100 µM	> 100 µM	>-4	> 100 µM	> 100 µM	> 100 µM	> 100 µM	> 100 µM	> 100 µM	> 100 µM	
COc1cc([C@@H]2c3[nH]c4ccccc4c3C[C@H]3C(=O)NCC(=O)N23)cc(OC)c1OC (relative stereo)	-4.04	3.72 µM	6.76 µM	4.37 µM	-4.26	6.31 µM	5.89 µM	5.89 µM	7.59 µM	13.8 µM	5.5 µM	2.29 µM	
CC(C)=CCN1C(=O)[C@@H]2CCCN2C(=O)[C@@H]1Cc1c[nH]c2ccccc12 (stereo in doubt)	>-4	> 100 µM	> 100 µM	95.5 µM	-4.01	89.1 µM	> 100 µM	85.1 µM	97.7 µM	> 100 µM	> 100 µM	61.7 µM	
CC(C)=C[C@H]1c2[nH]c3ccccc3c2C[C@H]2C(=O)N3CCC[C@H]3C(=O)N21 (stereo in doubt) [DEMETHOXYFUMITREMORGIN C]													Log IC50 (CNS cell): -4; Log IC50 (Melanoma cell): > -4; Log IC50 (Colon cell): -4.02; Log IC50 (Breast carcinoma cell): > -4; Log IC50 (Ovarian carcinoma cell; ovarian carcinoma cell): > -4; GI50 [2]: 95.5 µM; Log IC50 [3]: -4.03; Log IC50 (Renal cell): > -4; Log IC50 (Prostate cell; prostate cell): > -4; Log IC50 [4]: -4.16
CC(C)=C[C@H]1c2[nH]c3ccccc3c2C[C@H]2C(=O)N3CCC[C@H]3C(=O)N21 (stereo in doubt; 3) [DEMETHOXYFUMITREMORGIN C]	>-4			53.7 µM	-4.02		70.8 µM		52.5 µM		50.1 µM	34.7 µM	Log IC50 (CNS cell): -4.36; Log IC50 (Melanoma cell): -4.32; Log IC50 (Breast carcinoma cell): -4.43; GI50 [2]: 43.7 µM; Log IC50 (Renal cell): -4.61
CC(C)=CCN1C(=O)[C@@H]2CCCN2C(=O)[C@@H]1Cc1c[nH]c2ccccc12 (stereo in doubt; 5a)					>-4								Log IC50 (Colon cell): > -4; Log IC50 (Breast carcinoma cell): > -4; GI50 [2]: > 100 µM; Log IC50 [3]: > -4; Log IC50 [4]: > -4
